This is a sample that favours compounds with a hit; in the whole collection about 2.9% have one here.
5HT1a ag: activates the human 5-HT1a serotonin receptor; P08908; hit rate 0.56% among 65,000; activation, % at 10 µM; AID 567; CHO 5-HT1a Ga15 NFAT-bla reporter, FRET ratio; 0% basal, 100% maximal reference agonist;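 active = activation above the screen-wide mean activation plus 3 SD, cut at about 19% in these data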
Target sequence (P08908 whole entry, looked up): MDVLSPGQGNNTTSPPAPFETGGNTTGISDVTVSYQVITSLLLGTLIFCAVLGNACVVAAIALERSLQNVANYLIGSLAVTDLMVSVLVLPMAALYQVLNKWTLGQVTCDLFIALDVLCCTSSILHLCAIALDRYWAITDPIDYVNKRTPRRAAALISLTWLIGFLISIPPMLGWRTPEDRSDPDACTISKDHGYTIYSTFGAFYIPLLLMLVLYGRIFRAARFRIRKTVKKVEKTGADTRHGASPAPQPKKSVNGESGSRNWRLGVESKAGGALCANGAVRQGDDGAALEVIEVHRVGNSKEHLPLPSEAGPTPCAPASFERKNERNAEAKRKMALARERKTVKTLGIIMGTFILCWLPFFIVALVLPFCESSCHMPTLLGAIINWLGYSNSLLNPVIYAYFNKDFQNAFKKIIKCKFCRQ
S1P1 ag-PAM: agonists and agonism potentiators of human S1P1 receptor; S1P1 CRE-bla cells, forskolin, beta-lactamase FRET, potentiator mode; S1P1 agonist co-added at EC20, 2 nM; 100% = saturating reference agonist, 0% = basal; hit rate 0.57% among 56,000; P21453; AID 449; activation, % at 9.5 µM;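 active = activation above a cutoff set at the mean activation of all tested compounds plus 3 SD, cut at about 54% in these data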;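 note: forskolin at 4 µM as EC80 and the EC20 agonist is SEW2871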
5HT1E ag: activates the human 5-HT1E serotonin receptor; AID 574; hit rate 0.69% among 65,000; CHO 5-HT1E Ga15 NFAT-bla reporter, FRET; 0% DMSO wells, 100% control agonist wells; P28566; activation, % at 6 µM;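 active = activation above a set limit, the screen-wide mean activation plus 3 SD, cut at about 8.5% in these data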
5HT1a antag: antagonists of human 5-HT1a serotonin receptor; P08908; CHO 5-HT1a Ga15 NFAT-bla reporter, antagonist mode; inhibition, % at 10 µM; hit rate 0.68% among 62,000; AID 612;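 active = inhibition above the mean of all tested compounds plus 3 SD, cut at about 43% in these data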;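 note: receptor stimulated by 5-CT agonist at 100 nM near EC80; beta-lactamase reporter measured by ratiometric fluorescence of a cleavable substrate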
S1P3 ag: agonists of human S1P3 receptor. AID 373. S1P3 NFAT-BLA reporter cells, agonism, FRET ratio; relative to 1 µM S1P, basal subtracted. activation, % at 4.5 µM. hit rate 0.1% among 60,000;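 active = activation above the screen-wide mean plus 3 SD, cut at about 4.5% in these data, passing the limit was not always enough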
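Measure – % activation relative to 1 µM S1P (100%), per plate · System – stable CHO line with human S1P3, Gα16, NFAT-BLA reporter · Timing – cells plated overnight, compound 4 h 37 °C, substrate 2 h RT · Technique – fluorescent BLA substrate, ex 405 nm, em 460/535 nm ratio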
5HT1E antag: blocks the human 5-HT1E serotonin receptor | AID 571 | inhibition, % at 6 µM | hit rate 0.99% among 65,000 | P28566 | CHO 5-HT1E Ga15 NFAT-bla reporter, FRET, antagonist;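 active = inhibition above a set limit, the mean inhibition across every tested compound plus 3 SD, cut at about 29% in these data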;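 note: signal is the 460 over 535 nm emission ratio of beta-lactamase substrate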
Of the large screens only hits and unclear results are named; the others gave an inactive call.

O=C1CC(c2cccs2)Cc2nc(NCC3CCCO3)ncc21 (stereo not given)	none
COc1ccc2c(c1)CCc1c(C(=O)Nc3ccc(OC)c(OC)c3)noc1-2	S1P1 ag-PAM 104
CCOC(=O)c1cnc(-n2nc(C)cc2C)nc1NCc1ccccc1	5HT1a antag 47.4
O=c1c2ccccc2nc(-c2ccco2)n1Cc1ccccc1	none (no result: S1P1 ag-PAM, S1P3 ag)
O=C1CCCc2sc3c(c2N1)CCCCC3	5HT1E ag 11
COc1cccc(-n2c(SC3CCOC3=O)nc3ccccc3c2=O)c1 (stereo not given)	5HT1E antag 37.0
CCOC(=O)c1ccc(N=c2sc(C(=O)OC)cc(=O)n2C2CC2)cc1	none
O=C1CN(C(=O)c2ccc(Br)o2)C(c2ccccc2)c2cc(Br)ccc2N1 (stereo not given)	none
CN(C)C(=O)CSc1cccc2cccnc12	5HT1E antag 39
CSc1ccc(Cl)c(C(=O)OCC(=O)NCc2ccco2)c1	none
COc1ccc(-c2noc(CSc3ccccc3)n2)cc1OC	none
CCOc1ccccc1C1CC(=O)Nc2cc3c(cc21)OCCO3 (stereo not given)	5HT1a antag 44, 5HT1E antag 64
Cn1c(=O)c2c(-c3ccccc3)n(-c3ccccc3O)cc2n(C)c1=O	none
Cc1cc(C(=O)CSc2nnc(-c3ccncc3)n2-c2ccccc2)c(C)n1C	S1P1 ag-PAM 97
COC(=O)c1[nH]c2cc(OC)c(OC)cc2c1NC(=O)CN1CCN(Cc2ccccc2)CC1	5HT1E antag 39
O=C(Cc1c(O)c2ccccc2[nH]c1=O)OC1CCCCC1	none
CCOc1ncccc1C(=O)NCC1COc2ccccc2O1 (stereo not given)	none
CC(O)c1n(C)c(Cl)c[n+]1C (stereo not given)	none (no result: 5HT1a antag)
CCOC(=O)c1ccc(NC(=O)Cn2cccc2)cc1	5HT1E ag 26
O=C(NC1CCCC1)C(c1cccs1)N(CC1CCCO1)C(=O)Cc1cccs1 (stereo not given)	5HT1a antag 44
CN1CCN(S(=O)(=O)c2ccc(NC(=O)c3csc4ccccc34)cc2)CC1	5HT1E antag 35
O=C(O)CCc1nnc2n(Cc3ccc(F)cc3)c(=O)c3ccccc3n12	none
Cn1c(=O)cc(OCC(=O)NCCCN2CCN(c3cccc(Cl)c3)CC2)c2ccccc21	5HT1E ag 9.3
O=S(=O)(CCSc1nc2ccccc2o1)c1nc2ccccc2s1	5HT1a antag 47.3
CCCc1ccc(Oc2c(-c3ccc(O)c(C)c3O)n[nH]c2C)cc1	5HT1a antag 56
O=C(O)c1cccnc1SCC(=O)N1CCCCCC1	none
Cc1cc(SCC#N)n2nc(C)c(-c3ccccc3)c2n1	5HT1E antag 57
O=C(NC1CCCCC1)C(c1cccs1)N(CC1CCCO1)C(=O)c1csnn1 (stereo not given)	none
Nc1nc2ccc(OC(F)(F)F)cc2s1	5HT1a ag 23.7 (no result: 5HT1a antag)
COc1ccc(/C(O)=C2/C(=O)C(=O)N(CCCN(C)C)C2c2cccc(Cl)c2)cc1OC (stereo not given)	none (no result: 5HT1a antag)
O=C(Nc1ccccc1NC(=O)NC1CCCCC1)NC1CCCCC1	5HT1E antag 56 (no result: S1P1 ag-PAM)
Cn1c(SC2=CS(=O)(=O)c3ccccc32)nc2ccccc21	5HT1a antag 74, 5HT1E antag 50
Cn1cc(C(=O)NCCN2CCN(c3cccc(Cl)c3)CC2)c2c3ccccc3n(C)c2c1=O	none
Cc1ccc(S(=O)(=O)N2CCCSCC2)cc1	5HT1a ag 49
COc1ccccc1C1CC(=O)Nc2cc3c(cc21)OCCO3 (stereo not given)	5HT1E antag 46.9
CCCCc1nc(SCC(=O)Nc2ccc(S(N)(=O)=O)cc2)n[nH]1	5HT1E ag 14
CCCCOc1ccccc1C1CC(=O)NC2=C1C(=O)CCC2 (stereo not given)	5HT1E antag 29
COc1ccc(-c2nnn(CC(=O)c3ccccc3)n2)cc1OC	none (no result: S1P1 ag-PAM, S1P3 ag)
CCn1c(=O)cc(SCC(=O)NCCCN2CCN(c3ccccc3F)CC2)c2ccccc21	5HT1a antag 69
N=c1sccn1CC(=O)Nc1ccccc1-c1ccccc1	none (no result: S1P1 ag-PAM, S1P3 ag)
Cc1cc(C)nc(NCC(O)COc2ccccc2C)n1 (stereo not given)	none
CCOC(=O)c1sc2nc(NC(=O)C3CC3)sc2c1C	none
O=C(C1CCCN(S(=O)(=O)c2cccc3cccnc23)C1)N1CCN(c2ccc(F)cc2)CC1 (stereo not given)	none
O=C(Nc1ccon1)c1csc2ccccc12	none
CCOC(=O)c1c(CN2CCCCC2)oc2ccc(OC)cc12	5HT1a ag 21 (no result: 5HT1a antag)
CC12CCC(C(=O)N3CCN(Cc4ccccc4)CC3)(OC1=O)C2(C)C (stereo not given)	none
c1coc(CNc2ncnc3nc[nH]c23)c1	none
CC1=C(C(=O)N2CCCCC2)C(c2cccs2)C2=C(CCCC2=O)N1 (stereo not given)	none
CSc1ccc(Cl)c(C(=O)NCc2ccco2)c1	5HT1E antag 32
O=C(C1COc2ccccc2O1)N1CCc2ccccc21 (stereo not given)	none
C/C(Cl)=C\Cn1c(N2CCCCCC2)nc2c1c(=O)n(C)c(=O)n2C	5HT1E antag 35
FC(F)(F)c1cccc(N2Cc3ccccc3C2)c1	5HT1E ag 10.8
CC1(C)CC2CC(C)(CN2C(=O)c2cc(-c3ccccc3O)on2)C1 (stereo not given)	none
O=c1c2ccccc2nc2n1CC/C2=C/N1CCN(c2cccc(C(F)(F)F)c2)CC1	5HT1E ag 39
O=c1c2ccccc2nnn1CSc1nnc(C2COc3ccccc3O2)n1-c1ccccc1 (stereo not given)	S1P3 ag 9.0
CCCn1c2ccccc2c2nnc(SCC(=O)OC)nc21	5HT1E antag 30
CCS(=O)(=O)CCSc1nc2ccccc2o1	none (no result: S1P1 ag-PAM)
O=C(NCC(=O)N(Cc1cccs1)C(C(=O)NC1CCCC1)c1ccncc1)c1ccco1 (stereo not given)	none
Cc1cc(C(=O)CSc2nnc(-c3ccccc3)n2C)c(C)n1C	none
COc1cccc(C2CC(=O)Nc3cc4c(cc32)OCCO4)c1OC(C)C (stereo not given)	none
CCc1c(C)sc(NC(=O)c2cc(C3CC3)on2)c1C#N	none
COc1ccccc1NC(=O)N1CCc2[nH]c3ccc(F)cc3c2C1	5HT1E antag 29
CC1(C)CC(=O)N(c2ccccc2)C1(C)O (stereo not given)	none
